Data from ChEMBL document CHEMBL4402513, “Bio-Inspired Dual-Selective BCL-2/c-MYC G-Quadruplex Binders: Design, Synthesis, and Anticancer Activity of Drug-like Imidazo[2,1-i]purine Derivatives” (J Med Chem, 2020).
The source made the active and inactive calls. No cut-off for these calls is given here.

What was measured:
Jurkat [1] = test: Induction of apoptosis in human Jurkat cells assessed as viable cells at 25 uM measured after 48 hrs by Annexin V-FITC/propidium iodide staining based flow cytometry (reference value: 97%); assay type: functional; settings: read-out: Activity
Jurkat [2] = test: Down regulation of c-MYC mRNA expression in human Jurkat cells at 25 uM measured after 24 hrs by RT-qPCR analysis relative to control; assay type: functional
In short: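 Jurkat cells were treated 24 h at 25 µM, and total RNA was extracted with TRI Reagent. 0.5 µg RNA was reverse transcribed with MMLV RT and random primers (22 °C 10 min, 42 °C 60 min). SYBR qPCR ran 40 cycles (95/59/72 °C) in duplicate with GAPDH as reference. Relative expression was calculated by the […] method from at least three independent experiments.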

Quadruplex DNA [3] = test: Binding affinity to synthetic c-MYC G4 quadruplex DNA assessed as change in melting temperature at 10 molar equiv to DNA measured after 10 mins by circular dichroism melting analysis; assay type: nucleic-acid assay
In short: (§1)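 CD melting of folded DNA (G4 10 µM, duplex 15 µM) in 20 mM KCl, 5 mM KH2PO4 (pH 7.0), without and with 10 molar equivalents of ligand. Tm was taken from curve fitting, and ΔTm = Tm(DNA+ligand) − Tm(DNA). Runs were done in triplicate and averaged.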

[4] = Binding affinity to synthetic 20-mer hairpin duplex DNA assessed as change in melting temperature at 10 molar equiv to DNA measured after 10 mins by circular dichroism melting analysis; in short: as §1
Jurkat [5] = test: Induction of apoptosis in human Jurkat cells assessed as late apoptotic cells at 25 uM measured after 48 hrs by Annexin V-FITC/propidium iodide staining based flow cytometry (reference value: 1.4%); assay type: functional
Jurkat [6] = test: Induction of apoptosis in human Jurkat cells assessed as early apoptotic cells at 25 uM measured after 48 hrs by Annexin V-FITC/propidium iodide staining based flow cytometry (reference value: 0.3%); assay type: functional
Quadruplex DNA [7] = test: Binding affinity to synthetic BCL2 G4 quadruplex DNA assessed as change in melting temperature at 10 molar equiv to DNA measured after 10 mins by circular dichroism melting analysis; assay type: nucleic-acid assay; in short: as §1
Jurkat [8] = test: Cytotoxicity against human Jurkat cells assessed as reduction in cell viability at 50 uM measured after 48 hrs by combined MTT and trypan blue staining based cell counting assay; assay type: functional
In short: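 Cells were seeded at 10^4/well (HDF 10^3), grown 24 h, then treated 48 h at 5–100 µM in 0.5% v/v DMSO. Read-outs were MTT (1 h, 37 °C, absorbance 550 nm; Jurkat handled by centrifugation) combined with trypan blue live/dead counting into a survival index versus untreated cells. IC50 came from nonlinear regression, n = 6 per experiment ×3 (n = 18), mean ± SEM.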

Jurkat [9] = test: Down regulation of BCL2 expression in human Jurkat cells at 25 uM measured after 24 hrs by Western blot analysis relative to control; assay type: functional
In short: (§2)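 Jurkat cells treated 24 h at 25 µM were lysed in 50 mM Hepes pH 7.4, 50 mM NaCl, 1% Triton with protease inhibitors. Protein was quantified by Bradford and run on 10% SDS-PAGE to nitrocellulose. Blots were probed with anti-Bcl-2, anti-c-Myc and anti-β-actin and detected by ECL. Densitometry was normalised to β-actin and expressed as % of control; three independent experiments.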

Quadruplex DNA [10] = test: Binding affinity to synthetic c-KIT1 G4 quadruplex DNA assessed as change in melting temperature at 10 molar equiv to DNA measured after 10 mins by circular dichroism melting analysis; assay type: nucleic-acid assay; in short: as §1
Quadruplex DNA [11] = test: Binding affinity to human telomeric 23 G4 quadruplex DNA assessed as change in melting temperature at 10 molar equiv to DNA measured after 10 mins by circular dichroism melting analysis; assay type: nucleic-acid assay; in short: as §1
Jurkat [12] = test: Down regulation of c-MYC expression in human Jurkat cells at 25 uM measured after 24 hrs by Western blot analysis relative to control; assay type: functional; in short: as §2
Quadruplex DNA [13] = test: Binding affinity to synthetic c-MYC G4 quadruplex DNA assessed as change in chiral structure at 10 molar equiv to DNA measured after 10 mins by circular dichroism spectroscopic analysis; assay type: nucleic-acid assay
In short: (§3)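 CD spectra of annealed DNA in 20 mM KCl, 5 mM KH2PO4 (pH 7.0). G4 DNAs were at 10 µM and duplex at 15 µM. Ligand (10 mM DMSO stock) was added at 10 molar equivalents. Spectra were recorded 10 min after addition at 20 °C over 230–360 nm, averaged over three scans and baseline corrected.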

Quadruplex DNA [14] = test: Binding affinity to human telomeric 23 G4 quadruplex DNA assessed as change in chiral structure at 10 molar equiv to DNA measured after 10 mins by circular dichroism spectroscopic analysis; assay type: nucleic-acid assay; in short: as §3
[15] = Binding affinity to synthetic 20-mer hairpin duplex DNA assessed as change in chiral structure at 10 molar equiv to DNA measured after 10 mins by circular dichroism spectroscopic analysis; in short: as §3
Quadruplex DNA [16] = test: Binding affinity to synthetic c-KIT1 G4 quadruplex DNA assessed as change in chiral structure at 10 molar equiv to DNA measured after 10 mins by circular dichroism spectroscopic analysis; assay type: nucleic-acid assay; in short: as §3
Quadruplex DNA [17] = test: Binding affinity to synthetic BCL2 G4 quadruplex DNA assessed as change in chiral structure at 10 molar equiv to DNA measured after 10 mins by circular dichroism spectroscopic analysis; assay type: nucleic-acid assay; in short: as §3

SMILES	ΔTm (Quadruplex DNA [3])	ΔTm [4]	ΔTm (Quadruplex DNA [7])	ΔTm (Quadruplex DNA [10])	ΔTm (Quadruplex DNA [11])	other results
CC(C)(C)Nc1c(-c2ccccc2OCCN2CCCC2)nc2c3ncn(CCN4CCCC4)c3ncn12	8.4 °C	2.2 °C	7.1 °C	4.5 °C	4.9 °C	–
CN(C)CCCn1cnc2c1ncn1c(NC(C)(C)C)c(-c3ccc(N(C)C)cc3)nc21	> 25 °C	–	16.9 °C	11.9 °C	7.2 °C	–
CN(C)c1ccc(-c2nc3ccn(CCN4CCOCC4)c(=O)n3c2NC(C)(C)C)cc1	–	–	–	–	–	Activity (Quadruplex DNA [13]): inactive; deltaTm (Quadruplex DNA [3]): inactive; Activity (Quadruplex DNA [14]): inactive; deltaTm [4]: inactive; Activity [15]: inactive; deltaTm (Quadruplex DNA [7]): inactive; Activity (Quadruplex DNA [16]): inactive; Activity (Quadruplex DNA [17]): inactive; deltaTm (Quadruplex DNA [10]): inactive; deltaTm (Quadruplex DNA [11]): inactive
CC(C)(C)Nc1c(-c2ccccc2F)nc2c3ncn(CCN4CCCC4)c3ncn12	5.8 °C	0.3 °C	5 °C	2.1 °C	1.1 °C	–
CC(C)(C)Nc1c(-c2ccc(Cl)cc2)nc2c3ncn(CCN4CCCC4)c3ncn12	6.4 °C	1.9 °C	4.5 °C	2.3 °C	2.3 °C	–
CN(C)CCCOc1ccccc1-c1nc2c3ncn(CCCN(C)C)c3ncn2c1NC(C)(C)C	> 25 °C	3.5 °C	7.8 °C	4.5 °C	5.7 °C	–

More lines, main results first:

ΔTm (Quadruplex DNA [3])	ΔTm [4]	ΔTm (Quadruplex DNA [7])	ΔTm (Quadruplex DNA [10])	ΔTm (Quadruplex DNA [11])	SMILES	other results
2.1 °C	1.5 °C	4.9 °C	1.9 °C	1 °C	CC(C)(C)Nc1c(-c2ccc(N3CCOCC3)cc2)nc2c3ncn(CCN4CCOCC4)c3ncn12	viability at 25 µM (Jurkat [1]): 79%; Activity (Jurkat [2]): 27%; Activity (Jurkat [5]): 9%; Activity (Jurkat [6]): 8%; Activity (Jurkat [8]): Active; Activity (Jurkat [9]): Active; Activity (Jurkat [12]): Active
1.6 °C	-0.5 °C	2.1 °C	1.1 °C	0.3 °C	CC(C)(C)Nc1c(-c2ccc(Cl)cc2)nc2c3ncn(CCN4CCOCC4)c3ncn12	–
1.9 °C	0.5 °C	2.6 °C	1 °C	0.7 °C	CC(C)(C)Nc1c(-c2ccccc2F)nc2c3ncn(CCN4CCOCC4)c3ncn12	–
8.7 °C	6 °C	9.1 °C	2.9 °C	2.2 °C	CC(C)(C)Nc1c(-c2ccc(N3CCOCC3)cc2)nc2c3ncn(CCN4CCCC4)c3ncn12	–
